T cruzi repl = inhibitors of intracellular T. cruzi growth, primary screen, luminescence, NIH3T3 host cells; T. cruzi beta-gal in NIH3T3, 90 h; AID 1885, 2009; 300,000 compounds, 1.4% hits; inhibition, % (test concentration not listed);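 active means mean inhibition across valid replicates above about 55%, limit read from the data; inconclusive means mean below that limit but half or more replicates reach it; inactive means mean below it, under half of replicates reach it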;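 further: signal also drops with host cell toxicity which is not excluded here; higher percent means less beta-gal luminescence so fewer parasites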
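Test system: β-gal T. cruzi (Tulahuen C4) inside NIH/3T3 cells / Quantity: 5,000 cells/well / Measured by: luminescence from GalScreen with 0.05% NP40, read after 60 min / Medium: DMEM plus 2% FBS / Measure: parasite load inhibition, % / Reagent: Tulahuen C4 trypomastigotes, 5000/well / Schedule: co-culture of at least 90 h after 3 h attachment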
A1 inh = caspase 3/7 activation in MEF A1-2A-BIM cells, primary screen, A1 inhibitor project, cell-based, luminescence, HTS | 330,000 compounds, 0.066% hits | Caspase-Glo 3/7 luminescence, 3 h; percent of clofoctol response, vehicle zero | caspase activation, % (no concentration beside the values) | AID 2462, 2010;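 active means over half of replicate activation scores above 10%, or exactly half above 10 with the replicate mean above 10; inconclusive means replicate mean below 10 yet half the replicates above 10; inactive means over half of replicates below 10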
HIF activator = HIF pathway transcriptional activators, primary screen, cell-based, U2OS HRE-luciferase, luminescence; activation, % at 7.5 µM (by protocol); U2OS HRE-luciferase reporter; normalized: DMSO 0%, desferrioxamine 100%; 300,000 compounds, 0.32% hits; AID 1910, 2009;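 active means mean activation of at least 10% of the iron chelator positive control signal, with at least half of replicates also reaching 10%; inconclusive means mean and replicate majority disagree about reaching 10%; inactive means mean and most replicates under 10%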
Beta cell apopt = inhibitors of cytokine-induced beta cell apoptosis, primary screen, luminescence. INS-1E cytokine-induced death, ATP luminescence, 48 h; percent of positive-control rescue, neutral wells zero. protection from apoptosis, % (concentration not given with the values). 300,000 compounds, 0.8% hits. AID 435005, 2010;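 active means Every replicate reaches about 75%, or at least half do and their mean reaches it too, limit read from the data; inconclusive means At least half of replicates reach the limit but their mean does not; inactive means Under half of replicates reach the limit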;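 further: higher means more ATP so stronger rescue from cytokine killing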
KLF5 inhibitor = KLF5 expression inhibitors, primary screen, DLD-1 cells, luminescence | DLD-1 KLF5 promoter-luciferase reporter | inhibition, % at 5 µM | 290,000 compounds, 0.23% hits | AID 1700, 2009;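 active means inhibition above a per-plate limit of that plate's mean compound inhibition plus 3 SD, cut at about 60% in these data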;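 further: higher means less KLF5 promoter-driven luciferase light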
Of the large screens only hits and unclear results are named; the others gave an inactive call. Sampled rows, rich in hits. Any-hit rate of the full collection: about 2.3%.

O=C(NCc1cccnc1)c1ccc(-c2cc3ccccc3oc2=O)cc1	Beta cell apopt 101
COc1cc(C(=O)Nc2nnc(C3=COCCO3)o2)cc(OC)c1OC	none
COc1ccc(NC(=O)/C(Cl)=C(/Cl)S(=O)Cc2ccc(Cl)cc2)cn1 (centres undefined)	none (no result: T cruzi repl, A1 inh, HIF activator, Beta cell apopt)
COc1ccc(-c2cc(C3CCN(c4ccc(C(C)=O)cc4[N+](=O)[O-])CC3)[nH]n2)cc1	T cruzi repl 63
CC(C)(C)NS(=O)(=O)c1ccc(NC(=O)C(Sc2ccccc2)c2ccccc2)cc1 (centres undefined)	T cruzi repl 55.8
Cc1ccccc1N(C(=O)c1snc(C(N)=O)c1N)C(C(=O)NCC1CCCO1)c1ccc(F)cc1 (centres undefined)	none
O=C(Cc1n[nH]c(=O)c2ccccc12)OCC(=O)c1ccc(F)cc1	none (no result: KLF5 inhibitor)
COc1cccc(CC2(CO)CCCN(Cc3ccccc3-c3ccco3)C2)c1 (centres undefined)	none
O=C(c1ccc(Cl)cc1)N(Cc1ccco1)C1CCS(=O)(=O)C1 (centres undefined)	none
Cc1ccc(NC(=O)CCC(=O)N/N=C/c2cccnc2)cc1	none
Cc1cc(OCCCn2ccnc2)ccc1C(C)C	T cruzi repl 73.9
O=C(NNC(=S)Nc1ccc(Cl)c(Cl)c1)c1ccccn1	T cruzi repl 62, HIF activator 60, Beta cell apopt 78
O=C(Nc1ccccc1O)C(c1ccccc1)c1ccccc1	Beta cell apopt 94
O=C(Nc1nc2ccccc2n1Cc1ccccc1)c1ccc(COc2ccccc2[N+](=O)[O-])o1	T cruzi repl 68
CS(=O)(=O)Nc1ccc(C(=O)N2CC(=O)Nc3ccccc32)cc1	none (no result: Beta cell apopt)
CCOCCc1nn2c(=O)cc(CSCC(=O)Nc3ccccc3)nc2s1	none
CCOc1cccc2sc(Nc3nc4ccc(NC(C)=O)cc4s3)nc12	T cruzi repl 57
CCOC(=O)CNC(=O)Cc1ccc(Cl)cc1	none
COC(=O)N=Nc1c(O)[nH]c2ccc(Br)cc12	none
Cc1cc(NC(=O)COC(=O)c2cnccn2)ccc1Br	none (no result: T cruzi repl, HIF activator, KLF5 inhibitor)
COc1cccc(OCCNC(=O)c2cc([N+](=O)[O-])cc([N+](=O)[O-])c2)c1	T cruzi repl 61
COc1ccccc1N=CC=C1OC(C)(C)C(C)(C)O1	T cruzi repl 58.5
CC1(C)CC2CC(C)(CN2S(=O)(=O)c2ccc(C(=O)Nc3ccc(Cl)c(S(=O)(=O)N4CCOCC4)c3)cc2)C1 (centres undefined)	T cruzi repl 63
CCN(CCCNC(=O)CCCOc1cc(=O)n(C)c2ccccc12)Cc1ccccc1	T cruzi repl 55
CCOc1ccc(CN2CCC(C(=O)N3CCN(c4ccccc4F)CC3)CC2)cc1OC	T cruzi repl 69
CC(C)(C)C1=CC=C(C(C)(C)C)C(=O)C1=O	A1 inh 6.4 (no result: T cruzi repl)
CCc1nc(Nc2cccc(O)c2)c2oc3ccccc3c2n1	none
Cc1ccc[n+](CC(=O)Nc2cc(C(F)(F)F)ccc2Cl)c1	none
O=S(=O)(Nc1c(O)ccc2ccccc12)c1cccc2ccccc12	none (no result: KLF5 inhibitor)
CC1Cc2cc(/C(O)=C3/C(=O)C(=O)N(CCN4CCOCC4)C3c3ccc([N+](=O)[O-])cc3)ccc2O1 (centres undefined)	none
Cc1ccc(OCC(O)Cn2c(=N)n(CCN3CCCCC3)c3ccccc32)cc1 (centres undefined)	T cruzi repl 73.4
Cc1cc2c3c(c1)C1(C(=O)N3C(C)(C)CC2C)C(C#N)=C(N)Oc2cc(O)ccc21 (centres undefined)	T cruzi repl 66
COc1ccccc1N1CCN(Cc2ccc(O)c3ncccc23)CC1	HIF activator 26.9, Beta cell apopt 139.5
O=C(N/N=C/c1cc([N+](=O)[O-])ccc1O)c1cccc(NC(=O)c2cccc(Cl)c2)c1	Beta cell apopt 81
COCc1c(C(C)C)nc(C(C)C)c(/C=C/[C@@H](O)C[C@@H](O)CC(=O)O)c1-c1ccc(F)cc1	T cruzi repl 64.8 (no result: KLF5 inhibitor)
CC1CC(C)CN(C(=O)COC(=O)COc2ccc(C#N)cc2)C1 (centres undefined)	none (no result: T cruzi repl, HIF activator, KLF5 inhibitor)
O=C(Nc1ccc(S(=O)(=O)N2CCOCC2)cc1)c1ccc([N+](=O)[O-])s1	T cruzi repl 72, Beta cell apopt 90 (no result: KLF5 inhibitor)
COc1cc(C(=O)NCc2nnc(SCC(=O)NCCc3ccccc3)o2)cc(OC)c1OC	none
CCCCOc1ccc(/C=N/Nc2cc(N3CCOCC3)nc(C)n2)cc1	T cruzi repl 56.5
c1ccc2c(c1)ncn2CCCCOc1ccc2c(c1)CCC2	Beta cell apopt 91
CCCCn1c(=O)c2c(O)cc(=O)oc2c2ccccc21	HIF activator 21.9
O=C(Cn1c(SCC(=O)N2CCCc3ccccc32)nc2ccccc21)N1CCCC1	HIF activator 69.6 (no result: Beta cell apopt)
Cc1ccc(/C(N)=N/OC(=O)C(C)c2ccc([N+](=O)[O-])cc2)cc1 (centres undefined)	none
COCc1cc(C)nc(SCC(=O)Nc2cc(C(F)(F)F)ccc2N2CCOCC2)c1C#N	T cruzi repl 67.1
CCc1ccccc1NC(=S)N1CCN(c2cccc(OC)c2)CC1	none (no result: Beta cell apopt)
O=C(N/N=C(\Cc1ncc[nH]1)c1ccccc1)c1ccncc1	Beta cell apopt 101
COc1cc(NC(=O)c2cccc(C)c2)ccc1NC(=O)c1cc2ccccc2o1	A1 inh 8.2
N#Cc1ccc(NC(=O)Nc2ccc(Cl)cc2)cc1	T cruzi repl 71, Beta cell apopt 105
CCCCNC(=O)c1ccc2c(c1)C(=O)N(Cc1ccncc1)C2=O	none
Cc1noc(C)c1COc1ccccc1C(=O)N(C)Cc1ccc(C(C)(C)C)cc1	none (no result: T cruzi repl, HIF activator, KLF5 inhibitor)
COc1ccc(C2NC(=S)NC3=C2CCCC3=C2SCCS2)cc1 (centres undefined)	HIF activator 235.5 (no result: Beta cell apopt)
COc1cccc(-c2cc(C(=O)Nc3ccc(N(C)C(C)=O)cc3)c3cc(Br)ccc3n2)c1	T cruzi repl 61 (no result: KLF5 inhibitor)
O=S1(=O)CCS(=O)(=O)C1c1ccccc1	none (no result: KLF5 inhibitor)
Cc1ccc(C)c(N2CCN(C(=O)CCCOc3cc(=O)n(C)c4ccccc34)CC2)c1	Beta cell apopt 94
CC(C)(C)[C@H](N)C(=O)N[C@H]1CCC2C3CC=C4C[C@@H](O)CC[C@]4(C)C3CC[C@@]21C (some centres undefined)	A1 inh 11 (no result: T cruzi repl, HIF activator, KLF5 inhibitor)
Nc1nc(F)nc2c1ncn2[C@@H]1O[C@H](CO)[C@@H](O)[C@H]1O	Beta cell apopt 94 (no result: KLF5 inhibitor)
O=C(Nc1ccc(Cl)cc1)Nc1ccc(Cl)c(Cl)c1	Beta cell apopt 113 (no result: T cruzi repl, HIF activator, KLF5 inhibitor)
Cc1cc(C)n(-c2nc(NCCO)c3c4c(sc3n2)CCCC4)n1	Beta cell apopt 79.7
CCOc1cccc(/C=N/NC(=O)c2cc(C3CC3)[nH]n2)c1O	Beta cell apopt 96
CC(C)[C@@H](CSc1ccccc1)N1CCN(Cc2ccccc2)CCC1=O	none
c1ccc(Cc2c[nH]c3ccccc23)cc1	none (no result: Beta cell apopt)

From PubChem
